Laboratory results as given in ChEMBL document CHEMBL4152239, “Design, synthesis and structure-activity relationship studies of GPR40 agonists containing amide linker” (Eur J Med Chem, 2018).
Values belong to the compound of their own block, whether it stands above or below them. Active and inactive are the calls of the source. No cut-off for these calls is given here.

Legend:
[1] = molecular target: Free fatty acid receptor 1 (Homo sapiens, UniProt O14842); assay: Agonist activity at human GPR40 expressed in HEK293 cells assessed as increase in calcium mobilization by Fluo-8 dye based fluorescence assay; assay type: functional, cell-based
Chain of Free fatty acid receptor 1 (Homo sapiens, UniProt O14842) (O14842 whole entry): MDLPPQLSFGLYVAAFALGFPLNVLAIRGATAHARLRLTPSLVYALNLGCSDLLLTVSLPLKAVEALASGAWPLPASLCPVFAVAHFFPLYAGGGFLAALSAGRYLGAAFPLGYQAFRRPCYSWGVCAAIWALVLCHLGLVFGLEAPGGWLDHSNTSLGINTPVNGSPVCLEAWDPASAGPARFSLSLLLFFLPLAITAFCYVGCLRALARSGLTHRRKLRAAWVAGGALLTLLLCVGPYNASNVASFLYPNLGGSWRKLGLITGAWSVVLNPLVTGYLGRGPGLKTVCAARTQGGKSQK

[2] = Half life in human liver microsomes at 0.1 mM in presence of NADPH by LC-MS analysis; assay type: ADME, microsome
[3] = Half life in mouse liver microsomes at 0.1 mM in presence of NADPH by LC-MS analysis; assay type: ADME, microsome
[4] = Apparent permeability across apical to basolateral side in human Caco2 cells by LC-MS analysis; assay type: ADME, cell-based; settings: caco-2
[5] = Efflux ratio of permeability from […] in human Caco2 cells by LC-MS analysis; assay type: ADME, cell-based; settings: caco-2
[6] = molecular target: Free fatty acid receptor 1 (Rattus norvegicus, UniProt Q8K3T4); assay: Agonist activity at rat GPR40; assay type: functional
Chain of Free fatty acid receptor 1 (Rattus norvegicus, UniProt Q8K3T4) (Q8K3T4 whole entry): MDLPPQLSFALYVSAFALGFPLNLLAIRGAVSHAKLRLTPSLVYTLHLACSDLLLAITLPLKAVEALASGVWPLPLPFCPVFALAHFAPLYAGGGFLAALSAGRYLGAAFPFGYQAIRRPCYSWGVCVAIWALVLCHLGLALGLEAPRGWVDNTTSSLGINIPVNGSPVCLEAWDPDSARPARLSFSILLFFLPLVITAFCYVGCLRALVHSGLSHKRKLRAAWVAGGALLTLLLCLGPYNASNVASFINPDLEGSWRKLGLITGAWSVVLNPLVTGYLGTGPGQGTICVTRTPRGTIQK

[7] = molecular target: Free fatty acid receptor 1 (Mus musculus, UniProt Q76JU9); assay: Agonist activity at mouse GPR40; assay type: functional
Chain of Free fatty acid receptor 1 (Mus musculus, UniProt Q76JU9) (Q76JU9 whole entry): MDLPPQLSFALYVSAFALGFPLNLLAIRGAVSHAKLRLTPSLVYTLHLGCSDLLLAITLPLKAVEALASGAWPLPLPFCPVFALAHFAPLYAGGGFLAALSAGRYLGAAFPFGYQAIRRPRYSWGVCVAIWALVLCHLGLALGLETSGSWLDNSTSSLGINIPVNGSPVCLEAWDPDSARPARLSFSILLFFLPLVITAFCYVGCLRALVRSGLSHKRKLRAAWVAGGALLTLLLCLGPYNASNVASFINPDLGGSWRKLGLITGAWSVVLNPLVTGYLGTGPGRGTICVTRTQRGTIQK

[8] = AUC (0 to 8 hrs) in ICR mouse at 30 mg/kg, po by LC-MS analysis; assay type: ADME, organism-based; parameters: dose 30 mg/kg, time < 8 hr, route oral; settings: in vivo
Outline: (§1)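 Male ICR mice, single oral dose of 30mg/kg, n = 3 per compound; vehicle 0.1% Tween-80 in 1% hydropropylcellulose sodium. Plasma sampled over time to derive pharmacokinetic parameters.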

[9] = Half life in ICR mouse at 30 mg/kg, po by LC-MS analysis; assay type: ADME, organism-based; settings: in vivo; outline: as §1
[10] = Tmax in ICR mouse at 30 mg/kg, po by LC-MS analysis; assay type: ADME, organism-based; settings: in vivo; outline: as §1
[11] = Cmax in ICR mouse at 30 mg/kg, po by LC-MS analysis; assay type: ADME, organism-based; parameters: dose 30 mg/kg, route oral; settings: in vivo; outline: as §1
[12] = Ratio of drug uptake in ICR mouse brain to plasma at 30 mg/kg, po measured at 0.75 hrs by LC-MS analysis; assay type: ADME, organism-based; settings: read-out: BPR
Outline: (§2)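 Male ICR mice (n = 3) were dosed orally at 30 mg/kg and sacrificed at a set time point. The time point depended on the compound: 0.75 h for some and 1 h for others. Total drug in brain and liver was expressed as a ratio to total plasma drug (brain-to-plasma and liver-to-plasma distribution ratios).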

[13] = Ratio of drug uptake in ICR mouse liver to plasma at 30 mg/kg, po measured at 0.75 hrs by LC-MS analysis; assay type: ADME, organism-based; outline: as §2
[14] = Ratio of drug uptake in rat brain to plasma; assay type: ADME; settings: read-out: BPR
[15] = Ratio of drug uptake in ICR mouse brain to plasma at 30 mg/kg, po measured at 1 hr by LC-MS analysis; assay type: ADME, organism-based; settings: read-out: BPR
Outline: (§3)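 Male ICR mice received 30mg/kg orally, n = 3. Mice were sacrificed at 0.75 h or 1 h depending on compound. Total drug in brain or liver was divided by plasma drug to give the distribution ratio.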

[16] = Ratio of drug uptake in ICR mouse liver to plasma at 30 mg/kg, po measured at 1 hr by LC-MS analysis; assay type: ADME, organism-based; outline: as §3
[17] = tested on: Mus musculus; assay: Antidiabetic activity in ICR mouse assessed as reduction in blood glucose AUC (0 to 120 mins) at 100 mg/kg, po dosed 30 minutes prior to glucose challenge by OGTT; assay type: functional, organism-based
Outline: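 ICR mice (n=8) received compound orally before an oral glucose load of 2.5 g/kg. […] Comparison was against vehicle control by Student's t-test.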

Compound: CC#C[C@@H](CC(=O)O)c1ccc(OCc2ccc(C(=O)N[C@H]3CCCc4ccccc43)cc2)cc1
EC50 [1]: 0.039 µM
half-life at 100 µM [2]: 214 min
half-life at 100 µM [3]: 27 min
Papp A→B [4]: 15.2 ×10⁻⁶ cm/s
Ratio [5]: 1.2
EC50 [6]: 0.028 µM
EC50 [7]: 0.042 µM
AUC(0-t) at 8 h [8]: 3760 ng·h/mL
half-life [9]: 180 min
Tmax [10]: 15 min
Cmax [11]: 3770 ng/mL
Kp at 0.75 h [12]: 0.006
Kp at 0.75 h [13]: 0.9

Compound: CC#CC(CC(=O)O)c1ccc(OCc2ccc(C(=O)NC3CCCc4ccccc43)cc2)cc1 (stereo not drawn)
EC50 [1]: 0.042 µM

Compound: Cc1nc(-c2ccc(C(F)(F)F)cc2)sc1COc1ccc([C@H](CC(=O)O)c2ccon2)cc1
Kp [14]: 0.02

Compound: CC#CC(CC(=O)O)c1ccc(OCc2cnc(C(=O)N3CCN(c4ccc(F)cc4)CC3)s2)cc1 (stereo not drawn)
EC50 [1]: 0.203 µM

Compound: CC#CC(CC(=O)O)c1ccc(OCc2ccc(C(=O)NC3CCCc4ccccc43)o2)cc1 (stereo not drawn)
EC50 [1]: 0.133 µM

Compound: CC#CC(CC(=O)O)c1ccc(OCc2ccc(C(=O)N3CCN(c4cccnc4)CC3)s2)cc1 (stereo not drawn)
EC50 [1]: 1.14 µM

Compound: CC#CC(CC(=O)O)c1ccc(OCc2ccc(C(=O)N3CCc4ccccc4C3)s2)cc1 (stereo not drawn)
EC50 [1]: 0.057 µM

Compound: Cc1cc(Cl)ccc1-c1cccc(COc2ccc([C@H](CC(=O)O)c3nccn3C)cc2)c1
Kp [14]: 0.04

Compound: O=C(O)CC1COc2cc(OCc3ccc(C(=O)N4CCN(c5ccc(F)cc5)CC4)s3)ccc21 (stereo not drawn)
EC50 [1]: > 1.67 µM

Compound: CC#CC(CC(=O)O)c1ccc(OCc2cnc(C(=O)NC3CCCc4ccccc43)s2)cc1 (stereo not drawn)
EC50 [1]: 0.144 µM

Compound: CC#CC(CC(=O)O)c1ccc(OCc2ccc(C(=O)N3CCN(c4ccc(F)cc4)CC3)cc2)cc1 (stereo not drawn)
EC50 [1]: 0.114 µM

Compound: CC#CC(CC(=O)O)c1ccc(OCc2ccc(C(=O)N3CCN(c4ccc([N+](=O)[O-])cc4)CC3)s2)cc1 (stereo not drawn)
EC50 [1]: 0.231 µM

Compound: CC#CC(CC(=O)O)c1ccc(OCc2ccc(C(=O)N3CCN(c4ccc(C)cc4)CC3)s2)cc1 (stereo not drawn)
EC50 [1]: 0.211 µM

Compound: CC#CC(CC(=O)O)c1ccc(OCc2ccc(C(=O)N3CCN(c4ccc(C(C)(C)C)cc4)CC3)s2)cc1 (stereo not drawn)
EC50 [1]: 0.417 µM

Compound: CC#CC(CC(=O)O)c1ccc(OCc2ccc(C(=O)N3CCc4ccccc4C3)cc2)cc1 (stereo not drawn)
EC50 [1]: 0.106 µM

Compound: CC#C[C@H](CC(=O)O)c1ccc(OCc2ccc(C(=O)N3CCN(c4ccc(F)cc4)CC3)s2)cc1
EC50 [1]: > 5 µM

Compound: O=C(O)CC(c1ccc(OCc2ccc(C(=O)N3CCN(c4ccc(F)cc4)CC3)s2)cc1)C1CC1 (stereo not drawn)
EC50 [1]: > 1.67 µM

Compound: CC#CC(CC(=O)O)c1ccc(OCc2ccc(C(=O)N3CCN(c4ccccn4)CC3)s2)cc1 (stereo not drawn)
EC50 [1]: 0.138 µM

Compound: CC#CC(CC(=O)O)c1ccc(OCc2ccc(C(=O)NC3CCCc4ccccc43)s2)cc1 (stereo not drawn)
EC50 [1]: 0.109 µM

Compound: CC#CC(CC(=O)O)c1ccc(OCc2ccc(C(=O)N3CCN(c4cccc([N+](=O)[O-])c4)CC3)s2)cc1 (stereo not drawn)
EC50 [1]: 0.187 µM

Compound: CC#CC(CC(=O)O)c1ccc(OCc2ccc(C(=O)N3CCC4(C=Cc5ccccc54)CC3)cc2)cc1 (stereo not drawn)
EC50 [1]: 0.179 µM
half-life at 100 µM [2]: 9 min
half-life at 100 µM [3]: 6 min
Papp A→B [4]: 10.9 ×10⁻⁶ cm/s
Ratio [5]: 0.3

Compound: CC#CC(CC(=O)O)c1ccc(OCc2ccc(C(=O)N3CCCc4ccccc43)s2)cc1 (stereo not drawn)
EC50 [1]: 0.08 µM

Compound: CC#CC(CC(=O)O)c1ccc(OCc2ccc(C(=O)N3CCN(c4cccc(F)c4)CC3)s2)cc1 (stereo not drawn)
EC50 [1]: 0.097 µM

Compound: CC#CC(CC(=O)O)c1ccc(OCc2ccc(C(=O)N3CCC4(C=Cc5ccccc54)CC3)s2)cc1 (stereo not drawn)
EC50 [1]: 0.172 µM
half-life at 100 µM [2]: 25 min
half-life at 100 µM [3]: 7 min
Papp A→B [4]: 19.3 ×10⁻⁶ cm/s
Ratio [5]: 0.3

Compound: O=C(O)CCc1ccc(OCc2ccc(C(=O)N3CCN(c4ccc(F)cc4)CC3)s2)cc1
EC50 [1]: 0.61 µM

Compound: CC#CC(CC(=O)O)c1ccc(OCc2ccc(C(=O)N3CCN(c4ccccc4[N+](=O)[O-])CC3)s2)cc1 (stereo not drawn)
EC50 [1]: 0.094 µM

Second part, led by results:

EC50 [1]: 0.072 µM
half-life at 100 µM [2]: 105 min
half-life at 100 µM [3]: 55 min
Compound: CC#CC(CC(=O)O)c1ccc(OCc2ccc(C(=O)N3CCN(c4ccccc4)CC3)s2)cc1 (stereo not drawn)

EC50 [1]: 0.054 µM
Compound: CC#CC(CC(=O)O)c1ccc(OCc2ccc(C(=O)N3CCN(c4ccc(F)cc4)CC3)s2)cc1 (stereo not drawn)

EC50 [1]: 0.155 µM
Compound: CC#CC(CC(=O)O)c1ccc(OCc2ccc(C(=O)N3CCN(Cc4ccccc4)CC3)s2)cc1 (stereo not drawn)

EC50 [1]: 0.047 µM
half-life at 100 µM [2]: 64 min
half-life at 100 µM [3]: 120 min
Papp A→B [4]: 20.6 ×10⁻⁶ cm/s
Ratio [5]: 0.8
EC50 [6]: 0.025 µM
EC50 [7]: 0.031 µM
AUC(0-t) at 8 h [8]: 28400 ng·h/mL
half-life [9]: 228 min
Tmax [10]: 48 min
Cmax [11]: 13300 ng/mL
Kp at 1 h [15]: 0.018
Kp at 1 h [16]: 15.1
Compound: CC#C[C@@H](CC(=O)O)c1ccc(OCc2ccc(C(=O)N3CCN(c4ccc(F)cc4)CC3)s2)cc1

EC50 [1]: 0.113 µM
Compound: CC#CC(CC(=O)O)c1ccc(OCc2ccc(C(=O)N3CCN(c4ccccc4F)CC3)s2)cc1 (stereo not drawn)

EC50 [1]: > 5 µM
Compound: CC#CC(CC(=O)O)c1ccc(OCc2ccc(C(=O)N3CCN(c4ccncc4)CC3)s2)cc1 (stereo not drawn)

EC50 [1]: 0.82 µM
Compound: CC#CC(CC(=O)O)c1ccc(OCc2ccc(C(=O)N3CCN(C4CCCCC4)CC3)s2)cc1 (stereo not drawn)

EC50 [1]: 0.531 µM
Compound: CC#CC(CC(=O)O)c1ccc(OCc2cnc(C(=O)N3CCc4ccccc4C3)s2)cc1 (stereo not drawn)

EC50 [1]: 0.133 µM
Compound: CC#CC(CC(=O)O)c1ccc(OCc2ccc(C(=O)N3CCN(c4ccc(Cl)cc4)CC3)s2)cc1 (stereo not drawn)

EC50 [1]: 0.134 µM
half-life at 100 µM [2]: 18 min
half-life at 100 µM [3]: 2 min
Papp A→B [4]: 15 ×10⁻⁶ cm/s
Ratio [5]: 0.4
AUC(0-t) at 8 h [8]: 5150 ng·h/mL
half-life [9]: 78 min
Tmax [10]: 42 min
Cmax [11]: 2850 ng/mL
Kp at 0.75 h [12]: 0.14
Kp at 0.75 h [13]: 2.5
Compound: CC#C[C@@H](CC(=O)O)c1ccc(OCc2ccc(CN3CCC4(C=Cc5ccccc54)CC3)cc2)cc1 [LY2881835]

EC50 [1]: 0.05 µM
Compound: CC#CC(CC(=O)O)c1ccc(OCc2ccc(C(=O)N3CCc4ccccc4C3)o2)cc1 (stereo not drawn)

EC50 [1]: > 5 µM
Compound: CC#CC(CC(=O)O)c1ccc(OCc2ccc(C(=O)N3CCN(C)CC3)s2)cc1 (stereo not drawn)

EC50 [1]: 0.02 µM
half-life at 100 µM [2]: 387 min
half-life at 100 µM [3]: 74 min
Papp A→B [4]: 18.8 ×10⁻⁶ cm/s
Ratio [5]: 0.9
EC50 [6]: 0.014 µM
EC50 [7]: 0.023 µM
AUC(0-t) at 8 h [8]: 80000 ng·h/mL
half-life [9]: 318 min
Tmax [10]: 72 min
Cmax [11]: 15400 ng/mL
Kp at 1 h [15]: 0.011
Kp at 1 h [16]: 0.3
Compound: CC#C[C@@H](CC(=O)O)c1ccc(OCc2ccc(C(=O)N[C@@H]3CCCc4ccccc43)cc2)cc1
Activity [17]: Active

EC50 [1]: 0.308 µM
Compound: CC#CC(CC(=O)O)c1ccc(OCc2ccc(C(=O)N3CCN(c4ccc(F)cc4)CC3)o2)cc1 (stereo not drawn)

EC50 [1]: 0.289 µM
Compound: CC#CC(CC(=O)O)c1ccc(OCc2ccc(C(=O)N3CCN(c4ccc(OC)cc4)CC3)s2)cc1 (stereo not drawn)
